Reference: ChEMBL document CHEMBL1147969, “Synthesis of some novel heterocyclic compounds derived from diflunisal hydrazide as potential anti-infective and anti-inflammatory agents” (2007)
Converted amounts (≈) assume the structure as drawn. The source made the active and inactive calls.

Experiments:
[1] = system: Mus musculus; assay: Antiinflammatory activity against BALB/c mouse assessed as inhibition of carrageenan-induced paw edema at 50 mg/kg, po after 4 hrs; assay type: functional
Method in brief: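 Mice were fasted on the last day (water only) and dosed by gavage at 50 mg/kg, suspended in 0.5% methyl cellulose; controls got vehicle, six mice per group. After 60 min, 0.5 mg/mL carrageenan in saline was injected subplantar into the right hind paw, with saline in the left. The right–left thickness difference was read by microcaliper at 4 h. % inhibition = (n−n0)/n×100 versus control.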

[2] = system: Mus musculus; assay: Antinociceptive activity against mouse assessed as paw withdrawal latency at 50 mg/kg, po after 60 mins by hot plate test; assay type: functional
Method in brief: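 Hot plate was set at 55 °C. Latency to jumping or hind-paw licking was recorded before and 60 min after oral dosing at 50 mg/kg, or vehicle, with a 30 s cutoff. Groups had at least eight mice each. Testing was done between 2:00 and 4:00 pm.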

[3] = system: Human alphaherpesvirus 2; assay: Antiviral activity against HSV2-induced cytopathogenicity at 16 ug/mL; assay type: functional, organism-based
[4] = system: Coxsackievirus B4; assay: Antiviral activity against Coxsackie virus B4-induced cytopathogenicity at 16 ug/mL; assay type: functional, organism-based
[5] = system: Sindbis virus; assay: Antiviral activity against Sindbis virus-induced cytopathogenicity at 9.6 ug/mL; assay type: functional, organism-based
[6] = system: Human alphaherpesvirus 1; assay: Antiviral activity against TK positive HSV1 KOS-induced cytopathogenicity at 16 ug/mL; assay type: functional, organism-based
[7] = system: Sindbis virus; assay: Antiviral activity against Sindbis virus-induced cytopathogenicity at 16 ug/mL; assay type: functional, organism-based
[8] = system: Punta Toro virus; assay: Antiviral activity against Punta Toro virus-induced cytopathogenicity at 16 ug/mL; assay type: functional, organism-based
[9] = system: Human alphaherpesvirus 1; assay: Antiviral activity against acyclovir resistant TK positive HSV1 KOS-induced cytopathogenicity at 16 ug/mL; assay type: functional, organism-based
[10] = system: Proteus vulgaris; assay: Antimicrobial activity against Proteus vulgaris KUKEM1329 by disk diffusion method at 10 ug/disc; assay type: functional; conditions: read-out: IZ
[11] = system: Proteus vulgaris; assay: Antimicrobial activity against Proteus vulgaris A161 by disk diffusion method at 10 ug/disc; assay type: functional; conditions: read-out: IZ
[12] = system: Streptococcus pyogenes; assay: Antimicrobial activity against Streptococcus pyogenes ATCC 176 by disk diffusion method at 10 ug/disc; assay type: functional; conditions: read-out: IZ
[13] = system: Streptococcus pyogenes; assay: Antimicrobial activity against Streptococcus pyogenes KUKEM676 by disk diffusion method at 10 ug/disc; assay type: functional; conditions: read-out: IZ
[14] = system: Aspergillus flavus; assay: Antifungal activity against Aspergillus flavus at 300 ug/disc after 72 hrs by disk diffusion method; assay type: functional
Method in brief: (§1)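 Disc diffusion was run on potato dextrose agar seeded with 10^4 spore/mL. 6 mm discs each carried 300 per disc of test agent. DMSO-impregnated discs served as negative controls. Plates were incubated 72 h, at 27 °C for plant-associated isolates or 37 °C for clinical isolates. The read-out was inhibition zone diameter in mm. Each assay was repeated twice.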

[15] = system: Aspergillus versicolor; assay: Antifungal activity against Aspergillus variecolor at 300 ug/disc after 72 hrs by disk diffusion method; assay type: functional; method in brief: as §1
[16] = system: Trichophyton rubrum; assay: Antifungal activity against Trichophyton rubrum at 300 ug/disc after 72 hrs by disk diffusion method; assay type: functional; method in brief: as §1
[17] = system: Trichophyton benhamiae; assay: Antifungal activity against Trichophyton mentagrophytes at 300 ug/disc after 72 hrs by disk diffusion method; assay type: functional, Arthroderma benhamiae; method in brief: as §1
[18] = system: Enterococcus faecalis; assay: Antimicrobial activity against Enterococcus faecalis ATCC […] by microwell dilution method; assay type: functional
Method in brief: (§2)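 For broth microdilution, inocula came from 12 h broth cultures adjusted to 0.5 McFarland. Test agents in 10% DMSO were serially diluted twofold (7.8–500) in nutrient broth. Wells were shaken 20 s at 300 rpm and incubated 24 h. Clear wells were plated on nutrient agar to check growth. MIC was the lowest concentration inhibiting growth. Each compound was screened twice per organism.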

[19] = system: Proteus vulgaris; assay: Antimicrobial activity against Proteus vulgaris KUKEM1329 by disk diffusion method at 300 ug/disc; assay type: functional; method in brief: as §2
[20] = system: Streptococcus pyogenes; assay: Antimicrobial activity against Streptococcus pyogenes ATCC 176 by microwell dilution method; assay type: functional; method in brief: as §2
[21] = system: Streptococcus pyogenes; assay: Antimicrobial activity against Streptococcus pyogenes KUKEM676 by microwell dilution method; assay type: functional; method in brief: as §2
[22] = system: Streptococcus pyogenes; assay: Antimicrobial activity against Streptococcus pyogenes KUKEM676 by disk diffusion method at 300 ug/disc; assay type: functional
Method in brief: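 Mueller-Hinton agar was spread with 10^8 CFU/mL bacteria. 6 mm discs held 300 per disc of test agent, with DMSO discs as negative controls. Plates were incubated 24 h, at 37 °C for clinical strains or 27 °C for plant-associated strains. Zone of inhibition diameter in mm was measured. Each assay was repeated twice.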

[23] = system: Proteus vulgaris; assay: Antimicrobial activity against Proteus vulgaris A161 […]; assay type: functional; method in brief: as §2
[24] = system: Aspergillus flavus; assay: Antifungal activity against Aspergillus flavus after 72 hrs by agar dilution method; assay type: functional
Method in brief: (§3)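 Fungal isolates were screened on agar dilution plates. Test agents in 10% DMSO were mixed into potato dextrose agar containing 0.5% v/v Tween 20, over a range of 7.8–500. Plates were spot-inoculated with 10^4 spore/mL and held 72 h, at 27 °C for plant isolates or 37 °C for clinical isolates. MIC was the lowest concentration with no growth. Each test was repeated at least twice.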

[25] = system: Aspergillus versicolor; assay: Antifungal activity against Aspergillus variecolor after 72 hrs by agar dilution method; assay type: functional; method in brief: as §3
[26] = system: Trichophyton rubrum; assay: Antifungal activity against Trichophyton rubrum after 72 hrs by agar dilution method; assay type: functional; method in brief: as §3
[27] = system: Escherichia coli; assay: Antimicrobial activity against Escherichia coli A1 by microwell dilution method; assay type: functional; method in brief: as §2
[28] = system: Trichophyton benhamiae; assay: Antifungal activity against Trichophyton mentagrophytes after 72 hrs by agar dilution method; assay type: functional, Arthroderma benhamiae; method in brief: as §3

`C=CCNc1nnc(-c2cc(-c3ccc(F)cc3F)ccc2O)o1` was tested, and the inhibition in vivo at 50 mg/kg [1] was 36.6%, the Paw withdrawal latency [2] was 9.8 s and the Activity [3] was “Active”.

`Oc1ccc(-c2ccc(F)cc2F)cc1-c1nnc(Nc2ccccc2)o1` was tested, and the inhibition in vivo at 50 mg/kg [1] was 39.5% and the Paw withdrawal latency [2] was 12 s.

For `CNc1nnc(-c2cc(-c3ccc(F)cc3F)ccc2O)o1`, the inhibition in vivo at 50 mg/kg [1] was 41.4% and the Paw withdrawal latency [2] was 10.9 s.

In the case of `CNc1nnc(-c2cc(-c3ccc(F)cc3F)ccc2O)s1`, the inhibition in vivo at 50 mg/kg [1] was 45.4%, the Paw withdrawal latency [2] was 13.5 s and the Activity [4] was “Active”. The Activity [5] was “Active”, the Activity [6] was “Active” and the Activity [7] was “Active”. For the same compound, the Activity [8] was “Active” and the Activity [9] was “Active”.

Compound `COc1ccc(Nc2nnc(-c3cc(-c4ccc(F)cc4F)ccc3O)o2)cc1` has an inhibition in vivo at 50 mg/kg [1] of 35.3% and a Paw withdrawal latency [2] of 12 s.

For `CCNc1nnc(-c2cc(-c3ccc(F)cc3F)ccc2O)o1`, the inhibition in vivo at 50 mg/kg [1] was 36.8% and the Paw withdrawal latency [2] was 11 s.

For `CC1COc2c(N3CCN(C)CC3)c(F)cc3c(=O)c(C(=O)O)cn1c23` (configuration not stated) [OFLOXACIN], the zone of inhibition at 10 µg/disc [10] was 13 mm, the zone of inhibition at 10 µg/disc [11] was 12 mm and the zone of inhibition at 10 µg/disc [12] was 10 mm. It also gave a zone of inhibition at 10 µg/disc [13] of 13 mm.

In the case of `C=CCNc1nnc(-c2cc(-c3ccc(F)cc3F)ccc2O)s1`, the inhibition in vivo at 50 mg/kg [1] was 57.2%, the Paw withdrawal latency [2] was 13.9 s and the Activity [4] was “Active”. The Activity [6] was “Active”, the Activity [7] was “Active” and the Activity [8] was “Active”. The Activity [9] was “Active”.

For `Oc1ccc(-c2ccc(F)cc2F)cc1-c1nnc(NC2CCCCC2)s1`, the inhibition in vivo at 50 mg/kg [1] was 41.4% and the Paw withdrawal latency [2] was 12.5 s.

`CCN[C@@H]1C[C@H](N)[C@@H](O[C@H]2OC(CN)=CC[C@H]2N)[C@H](O)[C@H]1O[C@H]1OC[C@](C)(O)[C@H](NC)[C@H]1O` [NETILMICIN] gave an MIC [14] of 15.6 µg/mL (≈ 32.8 µM), an MIC [15] of 62.5 µg/mL (≈ 131 µM) and an MIC [16] of 15.6 µg/mL (≈ 32.8 µM). It also gave an MIC [17] of 31.2 µg/mL (≈ 65.7 µM).

For `Cc1ccc(Nc2nnc(-c3cc(-c4ccc(F)cc4F)ccc3O)s2)cc1`, the inhibition in vivo at 50 mg/kg [1] was 43.5% and the Paw withdrawal latency [2] was 14.5 s.

With `COc1ccc(-n2c(-c3cc(-c4ccc(F)cc4F)ccc3O)n[nH]c2=S)cc1` the inhibition in vivo at 50 mg/kg [1] was 53.5%, the Paw withdrawal latency [2] was 15 s and the “inhibition zone (IZ)” value [18] was 12 mm. The “inhibition zone (IZ)” value [19] was 10 mm, the “inhibition zone (IZ)” value [20] was 10 mm and the “inhibition zone (IZ)” value [21] was 9 mm. The MIC [22] was 125 µg/mL (≈ 304 µM).

With `Oc1ccc(-c2ccc(F)cc2F)cc1-c1n[nH]c(=S)n1C1CCCCC1` the inhibition in vivo at 50 mg/kg [1] was 64.4%, the Paw withdrawal latency [2] was 13.2 s and the “inhibition zone (IZ)” value [23] was 10 mm. The “inhibition zone (IZ)” value [19] was 12 mm and the Activity [7] was “Active”.

`Cc1ccc(-n2c(-c3cc(-c4ccc(F)cc4F)ccc3O)n[nH]c2=S)cc1` was tested, and the inhibition in vivo at 50 mg/kg [1] was 51.6% and the Paw withdrawal latency [2] was 14.2 s.

Work on `CO/N=C(\C(=O)N[C@@H]1C(=O)N2C(C(=O)[O-])=C(C[N+]3(C)CCCC3)CS[C@H]12)c1csc(N)n1` [CEFEPIME] yielded an MIC [22] of 31.2 µg/mL (≈ 65 µM).

`Oc1ccc(-c2ccc(F)cc2F)cc1-c1nnc(NC2CCCCC2)o1` was tested, and the inhibition in vivo at 50 mg/kg [1] was 23.8% and the Paw withdrawal latency [2] was 12 s.

With `CCNc1nnc(-c2cc(-c3ccc(F)cc3F)ccc2O)s1` the inhibition in vivo at 50 mg/kg [1] was 50.2% and the Paw withdrawal latency [2] was 13.5 s.

For `CCn1c(-c2cc(-c3ccc(F)cc3F)ccc2O)n[nH]c1=S`, the inhibition in vivo at 50 mg/kg [1] was 46.2%, the Paw withdrawal latency [2] was 17.1 s and the “inhibition zone (IZ)” value [23] was 9 mm. The “inhibition zone (IZ)” value [19] was 9 mm, the “inhibition zone (IZ)” value [24] was 16 mm and the MIC [14] was 31.2 µg/mL (≈ 93.7 µM). The “inhibition zone (IZ)” value [25] was 14 mm, the MIC [15] was 31.2 µg/mL (≈ 93.7 µM) and the “inhibition zone (IZ)” value [26] was 16 mm. The MIC [16] was 15.2 µg/mL (≈ 45.7 µM) and the Activity [4] was “Active”.

In the case of `Oc1ccc(-c2ccc(F)cc2F)cc1-c1n[nH]c(=S)n1-c1ccccc1`, the inhibition in vivo at 50 mg/kg [1] was 36.3%, the Paw withdrawal latency [2] was 16 s and the Activity [6] was “Active”.

With `Cn1c(-c2cc(-c3ccc(F)cc3F)ccc2O)n[nH]c1=S` the inhibition in vivo at 50 mg/kg [1] was 56.9%, the Paw withdrawal latency [2] was 16.4 s and the “inhibition zone (IZ)” value [23] was 10 mm. For the same compound, the “inhibition zone (IZ)” value [19] was 8 mm.

With `C=CCn1c(-c2cc(-c3ccc(F)cc3F)ccc2O)n[nH]c1=S` the inhibition in vivo at 50 mg/kg [1] was 73%, the Paw withdrawal latency [2] was 16.8 s and the “inhibition zone (IZ)” value [18] was 10 mm. For the same compound, the “inhibition zone (IZ)” value [27] was 12 mm, the “inhibition zone (IZ)” value [23] was 10 mm and the “inhibition zone (IZ)” value [19] was 9 mm. For the same compound, the “inhibition zone (IZ)” value [20] was 12 mm, the “inhibition zone (IZ)” value [21] was 14 mm and the MIC [22] was 62.2 µg/mL (≈ 180 µM). The “inhibition zone (IZ)” value [24] was 14 mm, the MIC [14] was 31.2 µg/mL (≈ 90.5 µM) and the “inhibition zone (IZ)” value [25] was 10 mm. The MIC [15] was 62.5 µg/mL (≈ 181 µM), the “inhibition zone (IZ)” value [28] was 14 mm and the MIC [17] was 31.2 µg/mL (≈ 90.5 µM).

With `Cc1ccc(Nc2nnc(-c3cc(-c4ccc(F)cc4F)ccc3O)o2)cc1` the inhibition in vivo at 50 mg/kg [1] was 33.8% and the Paw withdrawal latency [2] was 11.1 s.

`O=C(O)c1cc(-c2ccc(F)cc2F)ccc1O` [DIFLUNISAL] showed an inhibition in vivo at 50 mg/kg [1] of 24.2% and a Paw withdrawal latency [2] of 19.1 s.

In the case of `COc1ccc(Nc2nnc(-c3cc(-c4ccc(F)cc4F)ccc3O)s2)cc1`, the inhibition in vivo at 50 mg/kg [1] was 55.3% and the Paw withdrawal latency [2] was 19.2 s.

`Oc1ccc(-c2ccc(F)cc2F)cc1-c1nnc(Nc2ccccc2)s1` was tested, and the inhibition in vivo at 50 mg/kg [1] was 43%, the Paw withdrawal latency [2] was 16.5 s and the “inhibition zone (IZ)” value [27] was 16 mm. For the same compound, the “inhibition zone (IZ)” value [23] was 14 mm, the “inhibition zone (IZ)” value [19] was 16 mm and the “inhibition zone (IZ)” value [20] was 18 mm.
